pIC50: −log10 of the molar value.
Experiments:
Format in all cases: functional, cell-based
HUVEC = assay: Antiproliferative activity against HUVEC after 96 hrs by MTT method; details: Homo sapiens
In short: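 HUVECs seeded at 1000 cells/well in 96-well plates and left to attach 20 h. Compound added in 0.1% DMSO at several concentrations, with a carrier-only control. Each concentration run in triplicate. After 96 h exposure, viability was read by MTT and expressed relative to control. IC50 was derived from viability versus concentration.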

Bel-7402 = assay: Antiproliferative activity against human Bel7402 cells after 96 hrs by MTT method
In short: (§1)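 Cancer cells seeded at 1500 cells/well in 96-well plates and allowed 20 h to attach. They were then exposed to compound in 0.1% DMSO over a range of concentrations, with an equal volume of carrier as control, in triplicate. After 96 h, MTT was used to give relative viability. IC50 came from the viability versus concentration relationship.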

MCF7 = assay: Antiproliferative activity against human MCF7 cells after 96 hrs by MTT method; in short: as §1
A549 = assay: Antiproliferative activity against human A549 cells after 96 hrs by MTT method; in short: as §1

Row | IC50 (Bel-7402) | IC50 (MCF7) | IC50 (A549) | SMILES | pIC50 (HUVEC)
1 | Not Active | Not Active | Not Active | CCOC(=O)/C=C/c1c(C(=O)OCC)oc2ccc(O)cc12 | 4.49
2 | Not Active | Not Active | Not Active | CCOC(=O)/C=C/c1oc2ccc(O)cc2c1C | < 4.30
3 | Not Active | Not Active | Not Active | CCOC(=O)/C=C/c1c(C)oc2ccc(O)cc12 | 4.56
4 | Not Active | Not Active | Not Active | CCOC(=O)/C=C/c1oc2ccc(O)cc2c1C(=O)OCC | 5.37

Source: ChEMBL document CHEMBL1153366, “Synthesis, discovery and preliminary SAR study of benzofuran derivatives as angiogenesis inhibitors” (Bioorg Med Chem Lett, 2009)
